Reference: article PMC9988221 (Journal of Clinical Psychopharmacology, 2023)
Where two headings read alike, the source gives them in different places.

What was measured:
[1] = Safety and tolerability; type: in vivo, human; settings: this study, healthy male participants
Procedure, shortened: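 Phase I open-label, single-sequence crossover in healthy men. No specific safety endpoints were set. Counts of participants with treatment-emergent AEs (drug-related, serious, special interest, other significant), including clinically relevant physical and neurological examination findings, were analysed in the treated set. End-of-trial visit was 11–16 days after the last test compound dose.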

[2] = cited from earlier work
[3] = biological target: T1, CYP2C8 (Homo sapiens, UniProt P10632); experiment: Reversible CYP inhibition in human liver microsomes, amodiaquine substrate
T1 sequence (P10632 1-490): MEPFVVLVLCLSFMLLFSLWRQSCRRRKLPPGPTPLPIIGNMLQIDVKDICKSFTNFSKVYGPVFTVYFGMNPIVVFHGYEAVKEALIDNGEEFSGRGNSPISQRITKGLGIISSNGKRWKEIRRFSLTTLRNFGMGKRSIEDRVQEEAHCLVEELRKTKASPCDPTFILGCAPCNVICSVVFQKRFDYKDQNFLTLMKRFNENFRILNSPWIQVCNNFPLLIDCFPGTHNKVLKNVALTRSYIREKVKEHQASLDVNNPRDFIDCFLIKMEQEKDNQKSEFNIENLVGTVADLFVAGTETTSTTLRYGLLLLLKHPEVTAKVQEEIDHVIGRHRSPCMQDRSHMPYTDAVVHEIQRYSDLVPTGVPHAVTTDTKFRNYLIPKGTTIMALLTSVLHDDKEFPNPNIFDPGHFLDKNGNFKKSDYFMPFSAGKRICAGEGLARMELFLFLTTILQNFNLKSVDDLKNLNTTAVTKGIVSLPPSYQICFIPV

[4] = tested on: CYP3A4 mRNA; type: in vitro ADME, human; settings: for Emax for induction of CYP3A4 mRNA levels: 10 to 30 μM BI 425809
[5] = tested on: CYP3A4/5; settings: human, human liver microsomes
[6] = tested on: human hepatocytes; experiment: Cell viability of hepatocytes in the induction assay; type: cell-based; settings: hepatocytes from any donor; BI 425809 up to 30 μM
[7] = tested on: CYP3A4; settings: for Emax for induction of CYP3A4 activity: BI 425809 10 to 30 μM, 48 hours
[8] = biological target: T2, CYP2B6 (Homo sapiens, UniProt P20813); experiment: Reversible CYP inhibition in human liver microsomes, bupropion substrate
T2 sequence (P20813 1-491): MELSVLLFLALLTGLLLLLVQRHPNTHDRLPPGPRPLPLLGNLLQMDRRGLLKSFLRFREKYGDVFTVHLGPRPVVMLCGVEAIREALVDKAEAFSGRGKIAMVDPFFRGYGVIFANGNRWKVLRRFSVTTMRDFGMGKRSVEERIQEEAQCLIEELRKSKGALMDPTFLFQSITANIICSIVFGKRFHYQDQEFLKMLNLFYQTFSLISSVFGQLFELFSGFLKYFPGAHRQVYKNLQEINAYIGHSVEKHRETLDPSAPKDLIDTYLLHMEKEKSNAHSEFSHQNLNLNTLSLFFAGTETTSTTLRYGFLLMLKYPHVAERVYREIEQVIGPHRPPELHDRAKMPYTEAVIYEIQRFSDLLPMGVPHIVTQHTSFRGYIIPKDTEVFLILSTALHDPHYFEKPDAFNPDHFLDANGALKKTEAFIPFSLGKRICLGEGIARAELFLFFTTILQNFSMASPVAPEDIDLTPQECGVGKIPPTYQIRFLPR

[9] = biological target: CYP2D6 (Homo sapiens, UniProt P10635); experiment: Reversible CYP inhibition in human liver microsomes, dextromethorphan substrate
[10] = biological target: CYP2C19 (Homo sapiens, UniProt P33261); experiment: Reversible CYP inhibition in human liver microsomes, S-mephenytoin substrate
[11] = tested on: CYP3A4; experiment: Basic induction model; parameters: species or system human
[12] = tested on: CYP3A4; experiment: in vitro; settings: human, Emax for induction of CYP3A4 activity, % of positive control effect
[13] = type: in vivo, human; settings: once-daily BI 425809 25 mg; midazolam exposure
[14] = Attainment of BI 425809 steady state; type: in vivo, human
[15] = biological target: P-gp (Homo sapiens, UniProt P08183); type: in vitro ADME
Procedure, shortened: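 Bidirectional Caco-2 monolayer transport in HBSS with 15 mM HEPES, pH 7.4, after 30 min equilibration. [³H]digoxin (1 μM) went in the donor side, and test compound (1–100 μM) or zosuquidar (1 μM) on both sides. After 30 min preincubation, sampling ran to 90 min and was read by scintillation counting. Papp gave the B-to-A/A-to-B efflux ratio, and IC50 with slope factor came from nonlinear regression of efflux ratio against inhibitor concentration.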

[16] = Unbound plasma fraction; type: in vitro ADME; settings: derived from other preclinical studies (data not shown)
[17] = biological target: T3, CYP1A2 (Homo sapiens, UniProt P05177); experiment: Reversible CYP inhibition in human liver microsomes, phenacetin substrate
T3 sequence (P05177 1-516): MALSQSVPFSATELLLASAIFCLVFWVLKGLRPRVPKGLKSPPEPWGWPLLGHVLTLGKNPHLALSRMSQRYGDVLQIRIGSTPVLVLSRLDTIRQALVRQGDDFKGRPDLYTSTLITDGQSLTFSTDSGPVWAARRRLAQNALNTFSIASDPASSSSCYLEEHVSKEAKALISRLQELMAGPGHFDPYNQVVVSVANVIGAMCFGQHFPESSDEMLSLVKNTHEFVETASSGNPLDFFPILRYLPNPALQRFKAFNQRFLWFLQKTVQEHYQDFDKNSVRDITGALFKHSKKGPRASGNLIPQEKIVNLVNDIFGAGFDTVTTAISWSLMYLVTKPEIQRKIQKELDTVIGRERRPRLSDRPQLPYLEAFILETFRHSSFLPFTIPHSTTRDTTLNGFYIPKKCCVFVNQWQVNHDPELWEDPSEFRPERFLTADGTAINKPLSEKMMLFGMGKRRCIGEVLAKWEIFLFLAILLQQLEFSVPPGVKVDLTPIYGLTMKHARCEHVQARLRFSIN

[18] = biological target: CYP2C9 (Homo sapiens, UniProt P11712); experiment: Reversible CYP inhibition in human liver microsomes, diclofenac substrate
Sequence of CYP2C9 (P11712 whole entry): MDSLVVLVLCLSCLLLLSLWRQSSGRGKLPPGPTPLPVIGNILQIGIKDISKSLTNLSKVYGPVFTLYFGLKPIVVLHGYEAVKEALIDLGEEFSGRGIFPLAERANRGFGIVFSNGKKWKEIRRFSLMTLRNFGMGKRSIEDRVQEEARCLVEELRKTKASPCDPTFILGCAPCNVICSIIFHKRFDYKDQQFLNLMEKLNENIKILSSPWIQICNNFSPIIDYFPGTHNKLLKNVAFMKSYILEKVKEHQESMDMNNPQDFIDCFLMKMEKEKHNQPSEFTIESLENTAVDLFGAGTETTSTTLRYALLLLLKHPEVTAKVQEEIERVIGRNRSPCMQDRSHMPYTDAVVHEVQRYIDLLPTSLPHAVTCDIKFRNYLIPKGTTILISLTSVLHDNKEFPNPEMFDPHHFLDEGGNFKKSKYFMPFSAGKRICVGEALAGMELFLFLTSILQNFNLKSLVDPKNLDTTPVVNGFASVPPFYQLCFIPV

Sequence of P-gp (P08183 whole entry): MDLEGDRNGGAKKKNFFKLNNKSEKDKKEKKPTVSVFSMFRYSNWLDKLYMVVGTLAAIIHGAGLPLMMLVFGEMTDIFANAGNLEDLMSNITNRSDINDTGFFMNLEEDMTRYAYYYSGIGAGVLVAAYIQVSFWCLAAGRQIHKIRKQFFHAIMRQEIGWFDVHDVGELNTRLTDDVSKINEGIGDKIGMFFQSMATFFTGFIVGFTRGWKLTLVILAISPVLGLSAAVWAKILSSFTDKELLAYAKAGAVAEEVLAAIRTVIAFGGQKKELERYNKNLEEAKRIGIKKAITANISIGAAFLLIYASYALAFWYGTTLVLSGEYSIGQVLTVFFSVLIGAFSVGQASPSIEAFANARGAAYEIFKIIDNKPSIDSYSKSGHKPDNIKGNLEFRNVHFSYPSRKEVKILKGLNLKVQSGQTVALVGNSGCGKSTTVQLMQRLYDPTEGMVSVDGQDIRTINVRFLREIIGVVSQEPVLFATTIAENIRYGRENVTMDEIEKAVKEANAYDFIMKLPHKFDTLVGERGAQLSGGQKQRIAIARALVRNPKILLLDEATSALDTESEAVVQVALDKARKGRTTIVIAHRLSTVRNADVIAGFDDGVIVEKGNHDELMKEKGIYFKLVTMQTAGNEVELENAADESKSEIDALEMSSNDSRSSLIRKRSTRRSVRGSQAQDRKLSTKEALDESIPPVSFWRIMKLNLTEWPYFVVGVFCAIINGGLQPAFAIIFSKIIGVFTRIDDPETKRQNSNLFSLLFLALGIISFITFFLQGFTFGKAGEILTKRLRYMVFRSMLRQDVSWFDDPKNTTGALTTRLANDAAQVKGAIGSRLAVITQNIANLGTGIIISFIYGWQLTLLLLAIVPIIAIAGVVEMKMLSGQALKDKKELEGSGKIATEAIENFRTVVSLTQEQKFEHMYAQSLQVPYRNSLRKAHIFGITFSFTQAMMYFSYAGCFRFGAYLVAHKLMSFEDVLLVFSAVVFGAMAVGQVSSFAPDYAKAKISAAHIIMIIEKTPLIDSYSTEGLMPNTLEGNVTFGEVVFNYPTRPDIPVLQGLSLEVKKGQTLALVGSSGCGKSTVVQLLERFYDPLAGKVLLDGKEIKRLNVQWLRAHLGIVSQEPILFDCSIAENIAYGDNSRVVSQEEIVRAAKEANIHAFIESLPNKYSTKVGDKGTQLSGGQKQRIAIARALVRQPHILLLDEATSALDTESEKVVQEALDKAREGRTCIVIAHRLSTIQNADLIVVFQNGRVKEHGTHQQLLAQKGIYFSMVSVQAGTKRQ
Sequence of CYP2D6 (P10635 whole entry): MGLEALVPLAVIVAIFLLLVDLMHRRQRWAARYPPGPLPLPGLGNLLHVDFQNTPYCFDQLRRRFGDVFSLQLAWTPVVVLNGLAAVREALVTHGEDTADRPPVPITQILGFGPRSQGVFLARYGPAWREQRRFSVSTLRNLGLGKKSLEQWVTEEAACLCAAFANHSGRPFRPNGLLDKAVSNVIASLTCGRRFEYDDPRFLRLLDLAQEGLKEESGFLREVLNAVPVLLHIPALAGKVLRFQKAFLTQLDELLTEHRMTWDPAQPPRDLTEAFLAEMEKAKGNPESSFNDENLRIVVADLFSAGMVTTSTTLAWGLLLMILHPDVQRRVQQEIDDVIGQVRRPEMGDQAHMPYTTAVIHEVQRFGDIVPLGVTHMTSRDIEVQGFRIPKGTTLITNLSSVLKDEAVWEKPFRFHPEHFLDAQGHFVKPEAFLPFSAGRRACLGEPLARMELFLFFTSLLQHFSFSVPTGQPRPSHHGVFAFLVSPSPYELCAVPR
Sequence of CYP2C19 (P33261 whole entry): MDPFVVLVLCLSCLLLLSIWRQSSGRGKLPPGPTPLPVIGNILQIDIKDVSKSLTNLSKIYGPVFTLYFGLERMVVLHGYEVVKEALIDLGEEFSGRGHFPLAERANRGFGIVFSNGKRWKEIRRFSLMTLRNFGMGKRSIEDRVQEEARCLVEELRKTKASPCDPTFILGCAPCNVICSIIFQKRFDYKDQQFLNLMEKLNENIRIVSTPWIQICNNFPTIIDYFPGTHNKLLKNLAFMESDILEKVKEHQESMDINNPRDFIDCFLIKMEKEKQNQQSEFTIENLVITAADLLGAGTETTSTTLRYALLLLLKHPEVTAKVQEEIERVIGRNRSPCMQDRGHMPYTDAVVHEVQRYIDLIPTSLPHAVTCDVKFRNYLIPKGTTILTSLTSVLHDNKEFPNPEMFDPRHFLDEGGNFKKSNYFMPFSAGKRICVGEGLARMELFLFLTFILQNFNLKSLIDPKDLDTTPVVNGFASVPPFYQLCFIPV

C[C@@H](Oc1ccc(S(C)(=O)=O)cc1C(=O)N1C[C@@H]2C[C@]2(c2cc(C(F)(F)F)on2)C1)C(F)(F)F [BI 425809]
tolerability [1]: well tolerated | increase of cerebrospinal fluid glycine levels, average ([2]; doses of 10 mg and 25 mg, healthy volunteers): 50% | tolerability ([2]; once-daily oral administration up to 75 mg, Phase I studies): generally well tolerated | steady state reached after ([2]; previous study): 6 days | IC50 [3]: > 100 µM | Emax for induction of CYP3A4 mRNA levels ([4]; hepatocytes donor 1): 14 fold | Emax for induction of CYP3A4 mRNA levels ([4]; hepatocytes donor 2): 13 fold | Emax for induction of CYP3A4 mRNA levels ([4]; hepatocytes donor 3): 37 fold | induction of CYP3A4 mRNA levels (in words) ([4]; hepatocytes from donors 1, 2, and 3): concentration-dependent induction | EC50 at 48 h ([4]; human, sandwich-cultured primary human hepatocytes): 1.96 µM | Emax for induction of CYP3A4 ([4]; mRNA levels of all three donors fitted to 3-parameter sigmoidal model): 18.7 fold | IC50 [5]: > 100 µM | cell viability relative to vehicle control [6]: No decrease in cell viability | Emax for induction of CYP3A4 activity ([7]; hepatocytes donor 1): 10 fold | Emax for induction of CYP3A4 activity ([7]; hepatocytes donor 2): 3.4 fold | Emax for induction of CYP3A4 activity ([7]; hepatocytes donor 3): 6.6 fold | induction of CYP3A4 activity (in words) ([7]; human hepatocytes): Concentration-dependent induction | IC50 [8]: > 100 µM | IC50 [9]: > 100 µM | IC50 [10]: > 100 µM | R3 (change in hepatic metabolic clearance of a sensitive CYP3A4 substrate) ([11]; basic model, 2020 FDA guidance, unbound plasma fraction 0.196): 0.12 | Imax,u, maximum unbound plasma concentration ([11]; input of the basic induction model): approximately 121 nM | Emax [12]: 37% | CYP3A4 induction in vivo (in words) [13]: mild inducer of CYP3A4 in vivo | steady state reached by ([14]; BI 425809 25 mg once daily, Cpre on days 8, 9, 10): ≤ 8 days | adjusted gMean ratios of Cpre of the compared sampling time points ([14]; pairwise comparisons of days 8, 9, and 10 in period 2): ~100% | IC50 [15]: 14 µM | effect on P-gp-mediated transcellular transport of digoxin (in words) ([15]; Caco-2 cell monolayer, zosuquidar 1 μM, BI 425809 1-100 μM): concentration-dependent inhibition | I2/IC50 ratio ([15]; I2 = dose[mol]/250 mL): approximately 13 | unbound plasma fraction [16]: 0.196 | IC50 [17]: > 100 µM | IC50 [18]: 54.9 µM
